According to ChEMBL document CHEMBL5058577, “EUbOPEN Chemogenomics Library 2 (Multiplex)” (2022):

Test system: U2OS
Test: Multiplex assay against U2OS
Assay type: toxicity, cell-based
Details: human
Outline: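 Live cells were stained at seeding with Hoechst33342, BioTracker Green Microtubule Cytoskeleton Dye, MitoTracker Red and Annexin V Alexa Fluor 680. Following compound addition, they were imaged on a CQ1 microscope at 37°C and 5% CO2 and gated by CellPathfinder machine learning into Hoechst high-intensity objects or normal cells, with normal cells split into healthy, pyknosed or fragmented nuclei and pyknosed cells into mitotic or apoptotic. Tubulin, mitochondrial-mass and membrane-permeability phenotypes are per cents of healthy-nucleus cells.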

[1] = 12 h, 1 µM, compound concentration 1 uM, replicate 1
[2] = 12 h, 1 µM, compound concentration 1 uM, replicate 2
[3] = 12 h, 10 µM, compound concentration 10 uM, replicate 1
[4] = 12 h, 10 µM, compound concentration 10 uM, replicate 2
[5] = 24 h, 1 µM, compound concentration 1 uM, replicate 1
[6] = 24 h, 1 µM, compound concentration 1 uM, replicate 2
[7] = 24 h, 10 µM, compound concentration 10 uM, replicate 1
[8] = 24 h, 10 µM, compound concentration 10 uM, replicate 2
[9] = 48 h, 1 µM, compound concentration 1 uM, replicate 1
[10] = 48 h, 1 µM, compound concentration 1 uM, replicate 2
[11] = 48 h, 10 µM, compound concentration 10 uM, replicate 1
[12] = 48 h, 10 µM, compound concentration 10 uM, replicate 2

In the case of CCCCCCNC(=O)Nc1ccc(S(=O)(=O)Nc2ccc(CCNC[C@H](O)COc3ccc(O)cc3)cc2)cc1 [L-755507], the “Population Apoptotic (%)” value [1] is reported as 86%, the “Population Fragmented Nuclei (%)” value [1] is reported as 22% and the “Population Healthy Nuclei (%)” value [1] is reported as 67%. For the same compound, the “Population Hoechst High Intensity Objects (%)” value [1] was 4%, the “Population Membrane Permeable-Phenotype (%)” value [1] was 4% and the “Population Mitochondria Different-Phenotype (%)” value [1] was 4%. The “Population Mitotic Cells (%)” value [1] was 13%, the “Population Normal (%)” value [1] was 95% and the “Population Pyknosed Nuclei (%)” value [1] was 9%. For the same compound, the “Population Tubulin-Different-Phenotype (%)” value [1] was 4%, the “Total Cell Count” value [1] was 231 and the “Population Apoptotic (%)” value [2] was 100%. For the same compound, the “Population Fragmented Nuclei (%)” value [2] was 18%, the “Population Healthy Nuclei (%)” value [2] was 75% and the “Population Hoechst High Intensity Objects (%)” value [2] was 0%. The “Population Membrane Permeable-Phenotype (%)” value [2] was 10%, the “Population Mitochondria Different-Phenotype (%)” value [2] was 1% and the “Population Mitotic Cells (%)” value [2] was 0%. For the same compound, the “Population Normal (%)” value [2] was 99%, the “Population Pyknosed Nuclei (%)” value [2] was 5% and the “Population Tubulin-Different-Phenotype (%)” value [2] was 5%. For the same compound, the “Total Cell Count” value [2] was 120, the “Population Apoptotic (%)” value [3] was 60% and the “Population Fragmented Nuclei (%)” value [3] was 31%. The “Population Healthy Nuclei (%)” value [3] was 59%, the “Population Hoechst High Intensity Objects (%)” value [3] was 3% and the “Population Membrane Permeable-Phenotype (%)” value [3] was 13%. The “Population Mitochondria Different-Phenotype (%)” value [3] was 11%, the “Population Mitotic Cells (%)” value [3] was 40% and the “Population Normal (%)” value [3] was 96%. The “Population Pyknosed Nuclei (%)” value [3] was 9%, the “Population Tubulin-Different-Phenotype (%)” value [3] was 10% and the “Total Cell Count” value [3] was 282. The “Population Apoptotic (%)” value [4] was 72%, the “Population Fragmented Nuclei (%)” value [4] was 19% and the “Population Healthy Nuclei (%)” value [4] was 72%. The “Population Hoechst High Intensity Objects (%)” value [4] was 2%, the “Population Membrane Permeable-Phenotype (%)” value [4] was 19% and the “Population Mitochondria Different-Phenotype (%)” value [4] was 15%. The “Population Mitotic Cells (%)” value [4] was 27%, the “Population Normal (%)” value [4] was 97% and the “Population Pyknosed Nuclei (%)” value [4] was 8%. For the same compound, the “Population Tubulin-Different-Phenotype (%)” value [4] was 15%, the “Total Cell Count” value [4] was 140 and the “Population Apoptotic (%)” value [5] was 83%. The “Population Fragmented Nuclei (%)” value [5] was 22%, the “Population Healthy Nuclei (%)” value [5] was 66% and the “Population Hoechst High Intensity Objects (%)” value [5] was 4%. For the same compound, the “Population Membrane Permeable-Phenotype (%)” value [5] was 5%, the “Population Mitochondria Different-Phenotype (%)” value [5] was 5% and the “Population Mitotic Cells (%)” value [5] was 16%. For the same compound, the “Population Normal (%)” value [5] was 95%, the “Population Pyknosed Nuclei (%)” value [5] was 11% and the “Population Tubulin-Different-Phenotype (%)” value [5] was 3%. For the same compound, the “Total Cell Count” value [5] was 285, the “Population Apoptotic (%)” value [6] was 92% and the “Population Fragmented Nuclei (%)” value [6] was 23%. The “Population Healthy Nuclei (%)” value [6] was 67%, the “Population Hoechst High Intensity Objects (%)” value [6] was 2% and the “Population Membrane Permeable-Phenotype (%)” value [6] was 11%. The “Population Mitochondria Different-Phenotype (%)” value [6] was 1%, the “Population Mitotic Cells (%)” value [6] was 7% and the “Population Normal (%)” value [6] was 97%. For the same compound, the “Population Pyknosed Nuclei (%)” value [6] was 9%, the “Population Tubulin-Different-Phenotype (%)” value [6] was 5% and the “Total Cell Count” value [6] was 143. For the same compound, the “Population Apoptotic (%)” value [7] was 85%, the “Population Fragmented Nuclei (%)” value [7] was 25% and the “Population Healthy Nuclei (%)” value [7] was 65%. The “Population Hoechst High Intensity Objects (%)” value [7] was 2%, the “Population Membrane Permeable-Phenotype (%)” value [7] was 7% and the “Population Mitochondria Different-Phenotype (%)” value [7] was 4%. The “Population Mitotic Cells (%)” value [7] was 14%, the “Population Normal (%)” value [7] was 97% and the “Population Pyknosed Nuclei (%)” value [7] was 9%. The “Population Tubulin-Different-Phenotype (%)” value [7] was 3%, the “Total Cell Count” value [7] was 307 and the “Population Apoptotic (%)” value [8] was 88%. For the same compound, the “Population Fragmented Nuclei (%)” value [8] was 14%, the “Population Healthy Nuclei (%)” value [8] was 79% and the “Population Membrane Permeable-Phenotype (%)” value [8] was 9%. For the same compound, the “Population Mitochondria Different-Phenotype (%)” value [8] was 5%, the “Population Mitotic Cells (%)” value [8] was 11% and the “Population Pyknosed Nuclei (%)” value [8] was 6%. For the same compound, the “Population Tubulin-Different-Phenotype (%)” value [8] was 6%, the “Total Cell Count” value [8] was 149 and the “Population Apoptotic (%)” value [9] was 78%. For the same compound, the “Population Fragmented Nuclei (%)” value [9] was 14%, the “Population Healthy Nuclei (%)” value [9] was 74% and the “Population Hoechst High Intensity Objects (%)” value [9] was 1%. For the same compound, the “Population Membrane Permeable-Phenotype (%)” value [9] was 6%, the “Population Mitochondria Different-Phenotype (%)” value [9] was 3% and the “Population Mitotic Cells (%)” value [9] was 21%. The “Population Normal (%)” value [9] was 98%, the “Population Pyknosed Nuclei (%)” value [9] was 11% and the “Population Tubulin-Different-Phenotype (%)” value [9] was 3%. For the same compound, the “Total Cell Count” value [9] was 422, the “Population Apoptotic (%)” value [10] was 91% and the “Population Fragmented Nuclei (%)” value [10] was 26%. The “Population Healthy Nuclei (%)” value [10] was 61%, the “Population Hoechst High Intensity Objects (%)” value [10] was 4% and the “Population Membrane Permeable-Phenotype (%)” value [10] was 12%. The “Population Mitochondria Different-Phenotype (%)” value [10] was 5%, the “Population Mitotic Cells (%)” value [10] was 8% and the “Population Normal (%)” value [10] was 95%. The “Population Pyknosed Nuclei (%)” value [10] was 12%, the “Population Tubulin-Different-Phenotype (%)” value [10] was 6% and the “Total Cell Count” value [10] was 188. The “Population Apoptotic (%)” value [11] was 80%, the “Population Fragmented Nuclei (%)” value [11] was 19% and the “Population Healthy Nuclei (%)” value [11] was 70%. For the same compound, the “Population Hoechst High Intensity Objects (%)” value [11] was 2%, the “Population Membrane Permeable-Phenotype (%)” value [11] was 7% and the “Population Mitochondria Different-Phenotype (%)” value [11] was 2%. For the same compound, the “Population Mitotic Cells (%)” value [11] was 20%, the “Population Normal (%)” value [11] was 97% and the “Population Pyknosed Nuclei (%)” value [11] was 9%. For the same compound, the “Population Tubulin-Different-Phenotype (%)” value [11] was 4%, the “Total Cell Count” value [11] was 419 and the “Population Apoptotic (%)” value [12] was 94%. For the same compound, the “Population Fragmented Nuclei (%)” value [12] was 13%, the “Population Healthy Nuclei (%)” value [12] was 78% and the “Population Hoechst High Intensity Objects (%)” value [12] was 1%. The “Population Mitochondria Different-Phenotype (%)” value [12] was 3%, the “Population Mitotic Cells (%)” value [12] was 5% and the “Population Normal (%)” value [12] was 98%. The “Population Pyknosed Nuclei (%)” value [12] was 7%, the “Population Tubulin-Different-Phenotype (%)” value [12] was 6% and the “Total Cell Count” value [12] was 242.
